Active and inactive are the calls of the source. No cut-off for these calls is given here.
Legend:
[1] = Half life in SCID mouse at 1 mg/kg, iv; assay type: ADME, organism-based; design: dose 1 mg/kg, route intravenous; conditions: in vivo
Method in brief: (§1)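 Mouse PK. IV via the lateral tail vein in 3% DMSO/30% Solutol/67% PBS, or oral gavage in 100% PEG400, 100 μL dose volume, after an overnight fast. Trunk blood was taken from three mice per time point over 6 h. Plasma was acetonitrile-precipitated and analysed by LC-MS/MS. Parameters were derived noncompartmentally.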

[2] = AUC in CD-1 mouse at 1 mg/kg, iv; assay type: ADME, organism-based; design: dose 1 mg/kg, route intravenous; conditions: plasma; method in brief: as §1
[3] = Half life in Beagle dog at 1 mg/kg, iv; assay type: ADME, organism-based, Canis lupus familiaris; design: dose 1 mg/kg, route intravenous; conditions: in vivo
Method in brief: (§2)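 Dog and monkey PK. IV 0.5 mL/kg in 40% HPβCD via the saphenous vein. Oral dosing was 1 mL/kg by gavage in dogs and 2 mL/kg by nasogastric tube in monkeys, after an overnight fast. Serial femoral-vein blood was taken into heparin over 24 h. Plasma was acetonitrile-precipitated and analysed by LC-MS/MS. Parameters were noncompartmental, n = 3, mean ± SEM.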

[4] = Plasma clearance in cynomolgus monkey at 1 mg/kg, iv; assay type: ADME, organism-based, Macaca fascicularis; design: dose 1 mg/kg, route intravenous
Method in brief: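 IV PK: rats via lateral tail vein (1 mL/kg; 3% DMSO/30% Solutol/67% PBS), serial tail-vein blood over 6 h. Dogs and monkeys via saphenous vein (0.5 mL/kg in 40% HPβCD), femoral-vein blood over 24 h. Acetonitrile protein precipitation, LCMS/MS; noncompartmental parameters from individual animals, n = 3, mean ± SEM.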

[5] = Cmax in Beagle dog at 10 mg/kg, po; assay type: ADME, organism-based, Canis lupus familiaris; design: dose 10 mg/kg, route oral; conditions: in vivo; method in brief: as §2
[6] = AUC in Beagle dog at 10 mg/kg, po; assay type: ADME, organism-based, Canis lupus familiaris; design: dose 10 mg/kg, route oral; conditions: plasma; method in brief: as §2
[7] = Oral bioavailability in Beagle dog at 10 mg/kg; assay type: ADME, organism-based, Canis lupus familiaris; conditions: in vivo
Method in brief: (§3)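 PK: overnight-fasted animals. Rat oral gavage 5 mL/kg in 40% HPβCD, serial tail-vein blood over 6 h. Dog oral gavage 1 mL/kg, monkey nasogastric 2 mL/kg, femoral-vein blood over 24 h. Plasma protein-precipitated with acetonitrile, LCMS/MS with internal standard; noncompartmental analysis, individual animals n = 3, mean ± SEM.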

[8] = Tmax in cynomolgus monkey at 10 mg/kg, po; assay type: ADME, organism-based, Macaca fascicularis; design: dose 10 mg/kg, route oral; conditions: in vivo; method in brief: as §3
[9] = Oral bioavailability in cynomolgus monkey at 10 mg/kg; assay type: ADME, organism-based, Macaca fascicularis; conditions: in vivo; method in brief: as §3
[10] = Cmax in rat at 100 mg/kg, po; assay type: ADME, organism-based; design: dose 100 mg/kg, route oral; conditions: in vivo
Method in brief: (§4)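 Rat oral dose escalation at 10, 30, 55 and 100 mg/kg. Gavage at 5 mL/kg in 40% HPβCD after an overnight fast. Serial tail-vein blood was drawn into heparinized tubes. Plasma was protein-precipitated with acetonitrile and assayed by LC-MS/MS. Cmax and AUC0–12 were derived noncompartmentally; n = 2 at 10 mg/kg.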

[11] = AUC (0 to 12 hrs) in rat 10 mg/kg, po; assay type: ADME, organism-based; design: time < 12 hr, dose 10 mg/kg, route oral; conditions: plasma; method in brief: as §4
[12] = AUC (0 to 12 hrs) in rat 30 mg/kg, po; assay type: ADME, organism-based; design: time < 12 hr, dose 30 mg/kg, route oral; conditions: plasma; method in brief: as §4
Mus musculus [13] = experiment: Inhibition of NPM-ALK phosphorylation in human KARPAS299 cells xenografted in SCID mouse tumor at 30 mg/kg, po qd after 12 hrs by immunoblotting; assay type: functional; conditions: KARPAS-299, 12 h
Method in brief: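 SCID mice bearing sc Karpas-299 xenografts received a single 30 mg/kg oral dose. Phospho- and total NPM-ALK in tumour samples were detected by immunoblotting, and relative NPM-ALK phosphorylation was calculated.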

Mus musculus [14] = experiment: Toxicity in SCID mouse xenografted with human KARPAS299 cells expressing NPM-ALK assessed as effect on body weight at 10 to 30 mg/kg, po bid; assay type: organism-based, KARPAS-299; design: dose 10-30 mg/kg, route oral; conditions: in vivo
Method in brief: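 Female SCID/beige mice (6–8 weeks), Karpas-299 cells implanted sc in left flank; at ~600 mm³ randomized (8–10/group), dosed orally in PEG400, 100 μL, b.i.d. for 12 days. Body weight every 2–3 days; plasma and tumor sampled 2 h after final dose, drug by LCMS/MS; Mann–Whitney rank sum statistics.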

[15] = Drug level in SCID/beige mouse tumor xenografted with human KARPAS299 cells expressing NPM-ALK at 30 mg/kg, po bid after 2 hrs post last dose by LC-MS/MS analysis; assay type: ADME, organism-based, Neoplasm, KARPAS-299; design: dose 30 mg/kg, route oral; conditions: read-out: Drug uptake
Method in brief: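 Female SCID/beige mice, 6–8 weeks old, implanted sc in the left flank with exponentially growing Karpas-299 cells. At about 600 mm³ tumours, mice were randomized (8–10/group) and given PEG400 vehicle or compound orally b.i.d., 100 μL, for 12 days. Tumour volume (0.5236LW(L+W)/2) and body weight were recorded every 2–3 days; Mann–Whitney test. Plasma and tumour levels were measured by LC-MS/MS 2 h after the final dose, mean ± SEM.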

SH-SY5Y = experiment: Antitumor activity against human SH-SY5Y cells expressing ALK mutant R1275Q assessed as growth inhibition administered as po bid; assay type: functional, organism-based
Rattus norvegicus = experiment: Ratio of Cmax at 10 mg/kg, po to Cmax at 100 mg/kg, po in rat; assay type: ADME, organism-based; conditions: in vivo
Method in brief: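 Oral dose-escalation PK study in rats at 10, 30, 55 and 100 mg/kg. […] The ratio compares the 10 mg/kg value with the 100 mg/kg value.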

[16] = Plasma concentration in SCID mouse xenografted with human KARPAS299 cells expressing NPM-ALK at 30 mg/kg, po after 6 hrs by LC-MS/MS analysis; assay type: ADME, organism-based, KARPAS-299; design: dose 30 mg/kg, route oral
Method in brief: (§5)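 Pharmacodynamic study: SCID mice bearing subcutaneous Karpas-299 xenografts given single 30 mg/kg oral dose; plasma drug levels measured by LCMS/MS, reported as mean ± SEM.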

[17] = Plasma concentration in SCID mouse xenografted with human KARPAS299 cells expressing NPM-ALK at 30 mg/kg, po after 24 hrs by LC-MS/MS analysis; assay type: ADME, organism-based, KARPAS-299; design: dose 30 mg/kg, route oral; method in brief: as §5
[18] = Drug level in SCID mouse tumor xenografted with human KARPAS299 cells expressing NPM-ALK at 30 mg/kg, po after 12 hrs by LC-MS/MS analysis; assay type: ADME, organism-based, Neoplasm, KARPAS-299; design: dose 30 mg/kg, route oral; conditions: read-out: Drug uptake
Activated CDC42 kinase 1 = Activated CDC42 kinase 1 (Homo sapiens, UniProt Q07912); experiment: Inhibition of human ACK1
Chain of Activated CDC42 kinase 1 (Q07912 whole entry): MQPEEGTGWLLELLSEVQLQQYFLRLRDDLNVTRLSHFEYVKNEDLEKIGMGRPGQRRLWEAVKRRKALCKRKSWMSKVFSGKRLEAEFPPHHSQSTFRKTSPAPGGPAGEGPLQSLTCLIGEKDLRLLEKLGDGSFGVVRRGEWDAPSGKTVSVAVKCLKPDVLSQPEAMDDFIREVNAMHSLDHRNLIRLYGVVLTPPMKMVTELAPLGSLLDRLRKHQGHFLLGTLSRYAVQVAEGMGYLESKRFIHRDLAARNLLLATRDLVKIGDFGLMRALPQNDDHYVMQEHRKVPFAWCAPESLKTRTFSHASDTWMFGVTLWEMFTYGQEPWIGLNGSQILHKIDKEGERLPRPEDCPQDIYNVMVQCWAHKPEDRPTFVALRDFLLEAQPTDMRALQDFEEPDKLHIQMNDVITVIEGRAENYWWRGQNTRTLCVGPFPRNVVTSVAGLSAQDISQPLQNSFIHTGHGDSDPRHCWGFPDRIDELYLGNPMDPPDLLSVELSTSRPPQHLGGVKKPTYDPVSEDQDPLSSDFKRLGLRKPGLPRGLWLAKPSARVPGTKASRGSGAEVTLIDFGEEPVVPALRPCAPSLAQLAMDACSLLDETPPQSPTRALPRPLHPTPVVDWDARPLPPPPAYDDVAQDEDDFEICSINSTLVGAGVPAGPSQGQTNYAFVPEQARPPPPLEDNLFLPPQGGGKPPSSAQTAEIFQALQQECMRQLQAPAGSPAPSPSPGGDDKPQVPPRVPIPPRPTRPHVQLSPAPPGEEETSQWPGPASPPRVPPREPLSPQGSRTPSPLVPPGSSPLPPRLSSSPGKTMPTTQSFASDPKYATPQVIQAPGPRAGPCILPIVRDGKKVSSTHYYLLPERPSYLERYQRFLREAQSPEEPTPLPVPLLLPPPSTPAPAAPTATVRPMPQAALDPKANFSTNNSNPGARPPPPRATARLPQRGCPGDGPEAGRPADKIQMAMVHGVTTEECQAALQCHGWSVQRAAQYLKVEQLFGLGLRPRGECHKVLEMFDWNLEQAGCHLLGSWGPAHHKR

[19] = molecular target: Protein-tyrosine kinase 6 (Homo sapiens, UniProt Q13882); experiment: Inhibition of human BRK
Chain of Protein-tyrosine kinase 6 (Q13882 whole entry): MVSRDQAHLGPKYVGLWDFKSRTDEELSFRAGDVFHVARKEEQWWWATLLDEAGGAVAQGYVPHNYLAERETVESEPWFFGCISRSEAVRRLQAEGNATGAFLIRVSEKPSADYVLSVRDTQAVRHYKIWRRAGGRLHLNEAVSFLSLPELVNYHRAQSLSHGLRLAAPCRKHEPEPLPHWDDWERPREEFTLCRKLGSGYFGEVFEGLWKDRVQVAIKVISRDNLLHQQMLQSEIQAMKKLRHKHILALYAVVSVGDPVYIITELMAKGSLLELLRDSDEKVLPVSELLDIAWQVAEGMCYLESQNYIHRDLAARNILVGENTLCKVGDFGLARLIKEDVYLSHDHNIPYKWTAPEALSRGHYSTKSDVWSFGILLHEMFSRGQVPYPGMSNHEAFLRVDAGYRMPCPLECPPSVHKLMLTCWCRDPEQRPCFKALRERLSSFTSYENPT

Focal adhesion kinase 1 [20] = molecular target: T1, Focal adhesion kinase 1 (Homo sapiens, UniProt Q05397); experiment: Inhibition of human FAK
Method in brief: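 Commercial activity-assay panel of 259 kinases. Each kinase was first screened at 1 μM, and those inhibited by ≥90% went on to full IC50 determination.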
Target sequence in this assay (Q05397 whole entry): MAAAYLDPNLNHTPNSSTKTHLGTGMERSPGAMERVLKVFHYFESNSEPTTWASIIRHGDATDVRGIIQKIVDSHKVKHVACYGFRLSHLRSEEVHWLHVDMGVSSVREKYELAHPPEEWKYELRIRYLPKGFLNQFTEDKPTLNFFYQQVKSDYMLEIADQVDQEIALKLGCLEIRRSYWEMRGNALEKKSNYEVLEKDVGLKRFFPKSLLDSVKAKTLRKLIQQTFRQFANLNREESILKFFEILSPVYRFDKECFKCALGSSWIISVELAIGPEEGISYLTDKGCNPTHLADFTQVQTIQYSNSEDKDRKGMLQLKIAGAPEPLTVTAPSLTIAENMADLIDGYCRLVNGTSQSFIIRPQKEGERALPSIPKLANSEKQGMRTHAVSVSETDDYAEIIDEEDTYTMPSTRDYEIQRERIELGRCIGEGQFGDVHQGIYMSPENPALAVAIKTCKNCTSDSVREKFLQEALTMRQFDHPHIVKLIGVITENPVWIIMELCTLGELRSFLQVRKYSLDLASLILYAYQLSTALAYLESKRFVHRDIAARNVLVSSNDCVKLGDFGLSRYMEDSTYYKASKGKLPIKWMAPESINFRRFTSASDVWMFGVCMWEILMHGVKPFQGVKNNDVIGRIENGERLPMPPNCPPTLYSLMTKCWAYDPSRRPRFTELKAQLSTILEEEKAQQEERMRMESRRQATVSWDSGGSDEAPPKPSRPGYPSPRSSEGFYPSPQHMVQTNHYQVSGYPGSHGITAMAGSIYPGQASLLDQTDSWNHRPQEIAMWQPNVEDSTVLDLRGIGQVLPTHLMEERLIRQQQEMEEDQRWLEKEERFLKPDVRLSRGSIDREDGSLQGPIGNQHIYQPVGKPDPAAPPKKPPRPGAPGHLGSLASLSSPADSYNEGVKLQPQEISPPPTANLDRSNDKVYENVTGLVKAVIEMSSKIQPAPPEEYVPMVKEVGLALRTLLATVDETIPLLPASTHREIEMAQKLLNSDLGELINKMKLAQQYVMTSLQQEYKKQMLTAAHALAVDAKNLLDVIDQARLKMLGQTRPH

[21] = molecular target: Tyrosine-protein kinase Fer (Homo sapiens, UniProt P16591); experiment: Inhibition of human Fer
[22] = molecular target: Ribosomal protein S6 kinase alpha-6 (Homo sapiens, UniProt Q9UK32); experiment: Inhibition of human Rsk4
Chain of Ribosomal protein S6 kinase alpha-6 (Q9UK32 whole entry): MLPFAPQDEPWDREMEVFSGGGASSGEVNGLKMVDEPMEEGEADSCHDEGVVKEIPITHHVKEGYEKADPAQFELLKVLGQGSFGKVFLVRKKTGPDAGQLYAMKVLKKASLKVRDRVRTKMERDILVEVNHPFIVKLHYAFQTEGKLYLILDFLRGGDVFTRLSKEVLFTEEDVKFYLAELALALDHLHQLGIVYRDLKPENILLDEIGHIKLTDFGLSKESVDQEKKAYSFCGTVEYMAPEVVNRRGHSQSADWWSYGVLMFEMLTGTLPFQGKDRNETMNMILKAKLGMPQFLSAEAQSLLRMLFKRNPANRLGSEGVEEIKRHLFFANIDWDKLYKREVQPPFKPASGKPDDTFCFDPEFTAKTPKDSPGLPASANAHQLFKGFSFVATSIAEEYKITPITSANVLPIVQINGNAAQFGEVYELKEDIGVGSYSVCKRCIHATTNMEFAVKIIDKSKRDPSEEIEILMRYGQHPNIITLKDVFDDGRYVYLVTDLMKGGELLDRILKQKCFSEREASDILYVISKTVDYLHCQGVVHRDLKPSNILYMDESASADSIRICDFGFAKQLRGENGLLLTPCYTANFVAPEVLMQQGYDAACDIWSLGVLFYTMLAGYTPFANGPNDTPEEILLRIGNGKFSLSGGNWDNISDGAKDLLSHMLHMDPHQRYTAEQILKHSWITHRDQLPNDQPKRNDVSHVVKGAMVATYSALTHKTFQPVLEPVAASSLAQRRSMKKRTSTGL
Method in brief: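 Millipore KinaseProfiler activity assays on a 259-kinase panel; kinases inhibited by ≥90% at 1 μM then taken to full IC50 determination.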

[23] = molecular target: Ribosomal protein S6 kinase alpha-1 (Homo sapiens, UniProt Q15418); conditions: 1 uM
[24] = molecular target: NUAK family SNF1-like kinase 1 (Homo sapiens) (UniProt O60285); conditions: 1 uM
Chain of NUAK family SNF1-like kinase 1 (Homo sapiens) (O60285 whole entry): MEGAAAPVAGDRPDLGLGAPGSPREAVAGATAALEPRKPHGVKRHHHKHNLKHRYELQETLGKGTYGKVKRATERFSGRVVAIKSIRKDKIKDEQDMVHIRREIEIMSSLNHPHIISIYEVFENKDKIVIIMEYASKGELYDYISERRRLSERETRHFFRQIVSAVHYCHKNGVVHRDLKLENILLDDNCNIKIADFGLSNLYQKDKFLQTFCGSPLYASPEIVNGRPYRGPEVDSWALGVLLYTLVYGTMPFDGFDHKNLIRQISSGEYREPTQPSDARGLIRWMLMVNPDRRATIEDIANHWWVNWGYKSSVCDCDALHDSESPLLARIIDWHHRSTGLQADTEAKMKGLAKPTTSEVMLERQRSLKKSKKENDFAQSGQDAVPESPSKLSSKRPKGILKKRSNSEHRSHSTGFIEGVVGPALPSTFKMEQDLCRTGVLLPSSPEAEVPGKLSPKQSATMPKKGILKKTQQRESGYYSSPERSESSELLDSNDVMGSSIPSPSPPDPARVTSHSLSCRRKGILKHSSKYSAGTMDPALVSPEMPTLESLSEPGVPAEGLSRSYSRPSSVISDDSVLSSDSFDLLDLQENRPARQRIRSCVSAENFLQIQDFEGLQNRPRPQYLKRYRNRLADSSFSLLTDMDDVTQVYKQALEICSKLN

Focal adhesion kinase 1 [25] = molecular target: T1, Focal adhesion kinase 1; conditions: 1 uM
Target sequence in this assay (Q05397 2-1052 limits assumed): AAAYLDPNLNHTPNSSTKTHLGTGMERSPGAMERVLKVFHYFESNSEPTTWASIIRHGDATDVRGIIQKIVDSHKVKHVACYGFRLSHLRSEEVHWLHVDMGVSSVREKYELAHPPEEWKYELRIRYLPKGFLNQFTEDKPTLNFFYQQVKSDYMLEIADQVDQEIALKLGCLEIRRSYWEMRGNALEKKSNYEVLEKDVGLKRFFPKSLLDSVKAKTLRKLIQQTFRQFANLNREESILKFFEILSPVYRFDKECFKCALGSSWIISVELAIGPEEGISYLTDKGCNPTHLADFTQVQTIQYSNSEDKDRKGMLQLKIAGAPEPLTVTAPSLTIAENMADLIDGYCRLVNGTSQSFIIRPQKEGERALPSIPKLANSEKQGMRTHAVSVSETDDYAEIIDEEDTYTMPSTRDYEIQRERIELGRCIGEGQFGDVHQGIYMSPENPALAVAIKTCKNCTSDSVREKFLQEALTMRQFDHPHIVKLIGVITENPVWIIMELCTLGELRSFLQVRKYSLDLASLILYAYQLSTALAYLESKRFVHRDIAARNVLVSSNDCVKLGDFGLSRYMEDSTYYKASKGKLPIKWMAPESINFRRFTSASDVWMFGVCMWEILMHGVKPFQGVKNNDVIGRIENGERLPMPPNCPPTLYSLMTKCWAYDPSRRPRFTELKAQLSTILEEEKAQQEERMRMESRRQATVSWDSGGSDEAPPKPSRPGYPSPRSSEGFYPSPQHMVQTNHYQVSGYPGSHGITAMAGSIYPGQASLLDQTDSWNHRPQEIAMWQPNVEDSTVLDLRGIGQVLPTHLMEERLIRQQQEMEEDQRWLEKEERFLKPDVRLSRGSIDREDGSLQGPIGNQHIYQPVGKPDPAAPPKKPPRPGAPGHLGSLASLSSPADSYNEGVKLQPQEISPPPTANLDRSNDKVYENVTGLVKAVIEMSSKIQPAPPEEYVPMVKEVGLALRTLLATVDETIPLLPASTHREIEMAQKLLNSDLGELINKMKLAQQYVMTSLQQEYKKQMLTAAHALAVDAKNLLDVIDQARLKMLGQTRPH

COc1c(Nc2ncc(Cl)c(N[C@H]3[C@@H](C(N)=O)[C@@H]4C=C[C@H]3C4)n2)ccc2c1CC[C@@H](N1CCOCC1)CC2
half-life [1]: 1.8 h | AUC [2]: 584 ng·h/mL | half-life [3]: 2.4 h | clearance [4]: 28 mL/min/kg | Cmax [5]: 427 ng/mL | AUC [6]: 2130 ng·h/mL | bioavailability [7]: 52% | Tmax [8]: 4.7 h | bioavailability [9]: 16% | Cmax [10]: 3050 ng/mL | AUC(0-t) at 12 h [11]: 2570 ng·h/mL | AUC(0-t) at 12 h [12]: 10900 ng·h/mL | inhibition in vivo at 30 mg/kg (Mus musculus [13]): > 90% | Activity (Mus musculus [14]): Non-toxic | concentration at 2 h [15]: 4040 ng/g | growth inhibition (GI) (SH-SY5Y): Active | Ratio (Rattus norvegicus): 9 | concentration at 6 h [16]: 3840 ng/mL | concentration at 24 h [17]: 12 ng/mL | concentration at 12 h [18]: 1460 ng/g | IC50 (Activated CDC42 kinase 1): 41 nM | IC50 [19]: 73 nM | IC50 (Focal adhesion kinase 1 [20]): 133 nM | IC50 [21]: 85 nM | IC50 [22]: 19 nM | inhibition [23]: > 90% | inhibition [24]: > 90% | inhibition (Focal adhesion kinase 1 [25]): > 90%
